Test results reported in ChEMBL document CHEMBL4145448, “Broad activity of diphenyleneiodonium analogues against Mycobacterium tuberculosis, malaria parasites and bacterial pathogens” (Eur J Med Chem, 2018).

Key:
[1] = Selectivity index, ratio of CC50 for human HepG2 cells in presence of 1% FBS to MIC for Escherichia coli N4149; format: toxicity; conditions: read-out: Selectivity Index
Pseudomonas aeruginosa [2] = experiment: Antibacterial activity against Pseudomonas aeruginosa isolate M146201 after 18 hrs by broth microdilution method; format: functional; conditions: isolate M146201, 18 h
Summary of the method: (§1)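 Broth microdilution per CLSI in cation-adjusted Mueller-Hinton broth. 100 µL inoculum (~10^6 cfu/mL in CaMHB) mixed with 100 µL CaMHB containing compound, 0 to 128 µM. Incubated 18 h at 37 °C. MIC taken as the lowest concentration with no visible growth. Polymyxin B served as positive control. Isolates were stored at -80 °C in tryptone soy broth with 20% glycerol.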

[3] = Cytotoxicity against human HepG2 cells after 24 hrs in presence of 1% FBS by resazurin dye based assay; format: cell-based
Summary of the method: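 HepG2 cells seeded at 4000/well in DMEM with 1% FBS and allowed to attach for 24 h at 37 °C, 5% CO2. Compounds added from 300 to 0.14 µM in 3-fold steps and incubated 24 h. 10 µM resazurin added for 2 h, fluorescence read at ex/em 560/590. Percent viability computed relative to untreated and negative controls, duplicate wells.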

Acinetobacter baumannii [4] = experiment: Antibacterial activity against Acinetobacter baumannii ATCC 17978 col10 after 18 hrs by broth microdilution method; format: functional; conditions: ATCC 17978 col10, 18 h; summary of the method: as §1
Acinetobacter baumannii [5] = experiment: Antibacterial activity against Acinetobacter baumannii ATCC 19606 col10 after 18 hrs by broth microdilution method; format: functional; conditions: ATCC 19606 = CIP 70.34 = JCM 6841 col10, 18 h; summary of the method: as §1
[6] = Selectivity index, ratio of CC50 for human HepG2 cells in presence of 1% FBS to MIC for Klebsiella pneumoniae isolate 248-33-D; format: toxicity; conditions: read-out: Selectivity Index
[7] = Selectivity index, ratio of CC50 for human HepG2 cells in presence of 1% FBS to MIC for Klebsiella pneumoniae isolate M320445; format: toxicity; conditions: read-out: Selectivity Index
[8] = Selectivity index, ratio of CC50 for human HepG2 cells in presence of 1% FBS to MIC for methicillin-resistant Staphylococcus aureus ATCC 43300; format: toxicity; conditions: read-out: Selectivity Index
Summary of the method: (§2)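 Selectivity index is CC50 (1% FBS) divided by MIC. […] They then got compound at 300 to 0.14 µM (3-fold steps) for 24 h at 37 °C, 5% CO2. Resazurin (10 µM, 2 h) was read at ex/em 560/590 in duplicate wells. For MIC, CLSI broth microdilution was run in CaMHB with ~10^6 cfu/mL inoculum and 0–128 µM compound.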

[9] = Selectivity index, ratio of CC50 for human HepG2 cells in presence of 1% FBS to MIC for Acinetobacter baumannii ATCC 17978; format: toxicity; conditions: read-out: Selectivity Index
[10] = Selectivity index, ratio of CC50 for human HepG2 cells in presence of 1% FBS to MIC for Acinetobacter baumannii isolate 246-01-C; format: toxicity; conditions: read-out: Selectivity Index
Staphylococcus aureus [11] = experiment: Antibacterial activity against methicillin-resistant Staphylococcus aureus ATCC 43300 after 18 hrs by broth microdilution method; format: functional; conditions: ATCC 43300, 18 h; summary of the method: as §1
Staphylococcus aureus [12] = experiment: Antibacterial activity against vancomycin-intermediate Staphylococcus aureus ATCC 700698 after 18 hrs by broth microdilution method; format: functional; conditions: ATCC 700698, 18 h; summary of the method: as §1
Staphylococcus aureus [13] = experiment: Antibacterial activity against vancomycin-resistant Staphylococcus aureus ATCC 700699 after 18 hrs by broth microdilution method; format: functional; conditions: ATCC 700699, 18 h; summary of the method: as §1
[14] = Selectivity index, ratio of CC50 for human HepG2 cells in presence of 1% FBS to MIC for Klebsiella pneumoniae ATCC 13883; format: toxicity; conditions: read-out: Selectivity Index
Pseudomonas aeruginosa [15] = experiment: Antibacterial activity against Pseudomonas aeruginosa ATCC 27853 after 18 hrs by broth microdilution method; format: functional; conditions: ATCC 27853, 18 h; summary of the method: as §1
Klebsiella pneumoniae [16] = experiment: Antibacterial activity against Klebsiella pneumoniae ATCC 13883 after 18 hrs by broth microdilution method; format: functional; conditions: ATCC 13883, 18 h; summary of the method: as §1
Pseudomonas aeruginosa [17] = experiment: Antibacterial activity against Pseudomonas aeruginosa isolate 912 after 18 hrs by broth microdilution method; format: functional; conditions: isolate 912, 18 h; summary of the method: as §1
[18] = Selectivity index, ratio of CC50 for human HepG2 cells in presence of 1% FBS to MIC for Escherichia coli N2381; format: toxicity; conditions: read-out: Selectivity Index
[19] = Selectivity index, ratio of CC50 for human HepG2 cells in presence of 1% FBS to MIC for Acinetobacter baumannii isolate 07AC-336; format: toxicity; conditions: read-out: Selectivity Index
[20] = Selectivity index, ratio of CC50 for human HepG2 cells in presence of 1% FBS to IC50 for CQ-sensitive GFP-fused Plasmodium falciparum D10; format: toxicity; conditions: read-out: Ratio IC50
Enterococcus faecium = experiment: Antibacterial activity against vancomycin-resistant Enterococcus faecium ATCC 700221 after 18 hrs by broth microdilution method; format: functional; conditions: ATCC 700221, 18 h; summary of the method: as §1
[21] = Selectivity index, ratio of CC50 for human HepG2 cells in presence of 1% FBS to MIC for Mycobacterium tuberculosis H37Rv ATCC 25618; format: toxicity; conditions: read-out: Selectivity Index
Acinetobacter baumannii [22] = experiment: Antibacterial activity against Acinetobacter baumannii isolate 07AC-336 after 18 hrs by broth microdilution method; format: functional; conditions: isolate 07AC-336, 18 h; summary of the method: as §1
Klebsiella pneumoniae [23] = experiment: Antibacterial activity against Klebsiella pneumoniae isolate M320445 after 18 hrs by broth microdilution method; format: functional; conditions: isolate M320445, 18 h; summary of the method: as §1
[24] = test system: Mycobacterium tuberculosis; experiment: Antimycobacterial activity against Mycobacterium tuberculosis H37Rv ATCC 25618 after 7 days by resazurin dye based assay; format: functional; conditions: H37Rv ATCC 25618, 168 h
Summary of the method: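 H37Rv grown at 37 °C in 7H9 with 10% ADC, 0.5% glycerol and 0.02% tyloxapol. Compounds serially diluted in water, 0 to 10 µM, in triplicate. Culture adjusted to OD600 0.001 and incubated 7 days at 37 °C. Resazurin (0.05% w/v) added for 4-24 h and fluorescence read at 590 nm. MIC is the lowest concentration giving complete growth inhibition versus untreated. Rifampicin served as control.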

[25] = Selectivity index, ratio of CC50 for human HepG2 cells in presence of 1% FBS to MIC for Pseudomonas aeruginosa isolate 912; format: toxicity; conditions: read-out: Selectivity Index; summary of the method: as §2
Escherichia coli = experiment: Antibacterial activity against Escherichia coli N11281 after 18 hrs by broth microdilution method; format: functional; conditions: N11281, 18 h; summary of the method: as §1
[26] = Selectivity index, ratio of CC50 for human HepG2 cells in presence of 1% FBS to MIC for Pseudomonas aeruginosa isolate M146201; format: toxicity; conditions: read-out: Selectivity Index; summary of the method: as §2
[27] = Selectivity index, ratio of CC50 for human HepG2 cells in presence of 1% FBS to MIC for vancomycin-resistant Enterococcus faecium ATCC 700221; format: toxicity; conditions: read-out: Selectivity Index; summary of the method: as §2
[28] = Selectivity index, ratio of CC50 for human HepG2 cells in presence of 1% FBS to MIC for Pseudomonas aeruginosa QLD PSA 1; format: toxicity; conditions: read-out: Selectivity Index; summary of the method: as §2
Pseudomonas aeruginosa [29] = experiment: Antibacterial activity against Pseudomonas aeruginosa QLD PSA 1 after 18 hrs by broth microdilution method; format: functional; conditions: QLD PSA 1, 18 h; summary of the method: as §1
[30] = Selectivity index, ratio of CC50 for human HepG2 cells in presence of 1% FBS to MIC for Escherichia coli N11281; format: toxicity; conditions: read-out: Selectivity Index

| SMILES | selectivity ratio [1] | MIC (Pseudomonas aeruginosa [2]) | CC50 at 24 h [3] | MIC (Acinetobacter baumannii [4]) | MIC (Acinetobacter baumannii [5]) | selectivity ratio [6] | selectivity ratio [7] | selectivity ratio [8] | selectivity ratio [9] | selectivity ratio [10] | MIC (Staphylococcus aureus [11]) | MIC (Staphylococcus aureus [12]) | MIC (Staphylococcus aureus [13]) | selectivity ratio [14] | MIC (Pseudomonas aeruginosa [15]) | MIC (Klebsiella pneumoniae [16]) | MIC (Pseudomonas aeruginosa [17]) | selectivity ratio [18] | selectivity ratio [19] | MIC (Enterococcus faecium) | other results |
| --- | --- | --- | --- | --- | --- | --- | --- | --- | --- | --- | --- | --- | --- | --- | --- | --- | --- | --- | --- | --- | --- |
| c1ccc2c(c1)[I+]c1ccccc1-2 | 0.78 | 9.3 µM | 29.2 µM | 0.58 µM | 4.7 µM | 0.78 | 0.78 | 6.3 | 13 | 6.3 | 4.7 µM | 19 µM | 19 µM | 0.78 | 75 µM | 37 µM | 4.7 µM | 0.78 | 1.6 | 4.7 µM | selectivity ratio [20]: 221; selectivity ratio [21]: 96; MIC (Acinetobacter baumannii [22]): 19 µM; MIC (Klebsiella pneumoniae [23]): 37 µM; MIC [24]: 0.3 µM; selectivity ratio [25]: 6.3; MIC (Escherichia coli): 37 µM; selectivity ratio [26]: 3.1; selectivity ratio [27]: 6.3; selectivity ratio [28]: 3.1; MIC (Pseudomonas aeruginosa [29]): 9.3 µM; selectivity ratio [30]: 0.78 |
| Clc1ccc2c(c1)[I+]c1ccccc1-2 | 0.13 | 2.2 µM | 1.1 µM | < 0.27 µM | 1.1 µM | 0.06 | 0.13 | 0.51 | 2 | 0.51 | 2.2 µM | 2.2 µM | 2.2 µM | 0.13 | 8.7 µM | 8.7 µM | 1.1 µM | 0.13 | 0.51 | 1.1 µM | selectivity ratio [20]: 15; selectivity ratio [21]: 3.9; MIC (Acinetobacter baumannii [22]): 2.2 µM; MIC (Klebsiella pneumoniae [23]): 8.7 µM; MIC [24]: 0.28 µM; selectivity ratio [25]: 1; MIC (Escherichia coli): 4.3 µM; selectivity ratio [26]: 0.51; selectivity ratio [27]: 1; selectivity ratio [28]: 0.51; MIC (Pseudomonas aeruginosa [29]): 2.2 µM; selectivity ratio [30]: 0.26 |
| COc1ccc2c(c1)[I+]c1ccccc1-2 | > 0.11 | 70 µM | 6.8 µM | 2.2 µM | 2.2 µM | > 0.11 | 0.11 | 1.6 | 0.39 | 0.21 | 4.4 µM | 8.7 µM | 8.7 µM | > 0.11 | > 70 µM | > 70 µM | > 70 µM | 0.21 | > 0.11 | 4.4 µM | selectivity ratio [21]: 24; MIC (Acinetobacter baumannii [22]): > 70 µM; MIC (Klebsiella pneumoniae [23]): 70 µM; MIC [24]: 0.28 µM; selectivity ratio [25]: > 0.11; MIC (Escherichia coli): > 70 µM; selectivity ratio [26]: 0.11; selectivity ratio [27]: 1.6; selectivity ratio [28]: 0.11; MIC (Pseudomonas aeruginosa [29]): 70 µM; selectivity ratio [30]: > 0.11 |
| Cc1ccc2c(c1)[I+]c1ccccc1-2.O=S(=O)([O-])C(F)(F)F | 0.05 | 36 µM | 3.6 µM | 1.1 µM | 4.5 µM | 0.05 | 0.11 | 0.81 | 0.81 | 0.21 | 4.5 µM | 9.1 µM | 9.05 µM | 0.05 | 72 µM | 72 µM | 4.5 µM | 0.05 | 0.21 | 4.5 µM | selectivity ratio [20]: 15.8; selectivity ratio [21]: 6.4; MIC (Acinetobacter baumannii [22]): 18 µM; MIC (Klebsiella pneumoniae [23]): 36 µM; MIC [24]: 0.57 µM; selectivity ratio [25]: 0.81; MIC (Escherichia coli): 36 µM; selectivity ratio [26]: 0.11; selectivity ratio [27]: 0.81; selectivity ratio [28]: > 0.05; MIC (Pseudomonas aeruginosa [29]): > 72 µM; selectivity ratio [30]: 0.11 |
| c1ccc2c(c1)[I+]c1c-2ccc2ccccc12 | 0.02 | 8.4 µM | 0.72 µM | 0.52 µM | 1.1 µM | 0.02 | 0.04 | 0.34 | 0.69 | 0.17 | 2.1 µM | 4.2 µM | 4.2 µM | 0.09 | 8.4 µM | 8.4 µM | 2.1 µM | 0.09 | 0.09 | 1.1 µM | selectivity ratio [20]: 5.8; selectivity ratio [21]: 2.4; MIC (Acinetobacter baumannii [22]): 8.4 µM; MIC (Klebsiella pneumoniae [23]): 17 µM; MIC [24]: 0.52 µM; selectivity ratio [25]: 0.34; MIC (Escherichia coli): 17 µM; selectivity ratio [26]: 0.09; selectivity ratio [27]: 0.69; selectivity ratio [28]: 0.17; MIC (Pseudomonas aeruginosa [29]): 4.2 µM; selectivity ratio [30]: 0.04 |
| Cc1ccc2c(c1)-c1ccccc1[I+]2 | > 0.52 | 36 µM | 37.5 µM | 1.1 µM | 9 µM | 0.52 | 0.52 | 4.2 | 4.2 | 4.2 | 9 µM | 18 µM | 18 µM | 0.52 | > 73 µM | 72 µM | 9 µM | 0.52 | 2.2 | 4.5 µM | selectivity ratio [20]: 500; selectivity ratio [21]: 66; MIC (Acinetobacter baumannii [22]): 18 µM; MIC (Klebsiella pneumoniae [23]): 72 µM; MIC [24]: 0.57 µM; selectivity ratio [25]: 4.2; MIC (Escherichia coli): 72 µM; selectivity ratio [26]: 1; selectivity ratio [27]: 8.3; selectivity ratio [28]: 1; MIC (Pseudomonas aeruginosa [29]): 36 µM; selectivity ratio [30]: 0.52 |
